Test results: article PMC6030392 (Neoplasia (New York, N.Y.), 2018)
Read-outs that look alike come from different tables or passages of the source. Marks after values point to notes of the source that are not given here.

Experiments:
[1] = biological target: T1, Bcrp1 (Mus musculus, UniProt Q7TMS5); assay: In vitro Transwell transport, MDCKII parent versus Bcrp1 transduced subline; type: in vitro ADME
T1 sequence (Q7TMS5 1-657): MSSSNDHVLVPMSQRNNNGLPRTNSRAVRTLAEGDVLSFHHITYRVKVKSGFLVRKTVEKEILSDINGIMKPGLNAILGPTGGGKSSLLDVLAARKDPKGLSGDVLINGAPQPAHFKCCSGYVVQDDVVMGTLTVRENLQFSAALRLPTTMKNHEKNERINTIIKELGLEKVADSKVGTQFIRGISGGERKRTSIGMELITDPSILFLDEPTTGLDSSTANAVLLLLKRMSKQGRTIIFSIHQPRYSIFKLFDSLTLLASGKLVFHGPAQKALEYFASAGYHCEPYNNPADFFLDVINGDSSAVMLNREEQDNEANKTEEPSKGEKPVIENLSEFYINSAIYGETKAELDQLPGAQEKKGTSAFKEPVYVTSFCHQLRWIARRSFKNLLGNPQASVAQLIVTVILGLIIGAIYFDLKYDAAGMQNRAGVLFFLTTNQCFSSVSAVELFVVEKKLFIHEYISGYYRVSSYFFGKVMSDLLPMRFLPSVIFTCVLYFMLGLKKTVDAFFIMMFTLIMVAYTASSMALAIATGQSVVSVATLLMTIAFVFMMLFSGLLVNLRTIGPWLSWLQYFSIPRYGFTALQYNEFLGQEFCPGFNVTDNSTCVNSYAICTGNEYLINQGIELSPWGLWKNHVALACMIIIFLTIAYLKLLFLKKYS
Summary of the method: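 MDCKII parent and Bcrp1-transduced cells were grown 3 days on 3.0 μm polycarbonate Transwell filters (1 × 10⁶ cells/well) in MEM with 10% FBS at 37°C. Test compound (40 μg/ml in OptiMEM) went apical or basolateral. Inhibitor went to both sides, plus a P-gp blocker (5 μM). Sampling was every 30 min to 2 h, with half the donor refreshed each time. Wells leaking >1.5%/h were excluded. Analysis by HPLC.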

[2] = cited from earlier work
[3] = dose level of 100 mg/kg; cited from earlier work
[4] = cited from earlier work; remark: listed apart in the source
[5] = cited from earlier work; remark: listed apart in the source
[6] = biological target: Mdr1a (P-gp) (Mus musculus, UniProt P21447); assay: In vitro Transwell transport, LLC-PK1 parent versus Mdr1a transduced subline; type: in vitro ADME, murine; settings: temozolomide 40 μg/ml; LLC-PK1 vs LLC-Mdr1a
[7] = type: in vivo, FVB mice; settings: for AUC 0–7 h, brain: mean ± SE, n ≥ 7
Summary of the method: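 Male FVB mice (WT, Abcg2^−/−, Abcb1a/b^−/−, Abcb1a/b;Abcg2^−/−; 8–15 weeks) got 50 mg/kg i.v. via tail vein. Groups of […] were sampled at 15 min, 1, 2, 4, 7 h by cardiac puncture (K-EDTA plasma, acidified with 1 M HCl). Brains were homogenized in pH 2 phosphate/1% BSA. Extracts (ethyl acetate) were run on HPLC in duplicate. AUC0–7h by linear trapezoidal rule; brain-to-plasma ratio per animal; two-way ANOVA with Bonferroni.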

[8] = Plasma pharmacokinetics of oral temozolomide; type: in vivo, mice; settings: 100 mg/kg oral; WT n = 18, Abcb1a/b;Abcg2^−/− n = 19
[9] = Stability in culture medium at 37°C; type: physicochemical
[10] = test system: intracranial Mel57-luc tumors; assay: Intracranial Mel57-luc tumor efficacy study; type: in vivo, FVB nude mice; settings: oral 100 mg/kg/day × 5
Summary of the method: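 WT or Abcb1a/b;Abcg2^−/− FVB nude mice received Mel57-luc cells (100,000 cells/2 μl) stereotactically 2 mm lateral, 1 mm anterior to bregma, 3 mm deep. Tumor load was set by bioluminescence before stratification to oral test compound 100 mg/kg/day for 5 days, untreated control, or combination with oral inhibitor 20–30 min earlier. Repeated imaging was expressed relative to the first measurement and log-transformed.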

[11] = C57BL × DBA/2 F1 mice; cited from earlier work
[12] = cited from earlier work; remark: listed apart in the source
[13] = Recovery in acceptor compartment of Transwell; type: in vitro ADME; settings: after 30 minutes; transport medium pH 7.4
[14] = test system: GSC457 glioblastoma cells; assay: Orthotopic GSC457 glioblastoma efficacy study; type: in vivo, murine; settings: oral 100 mg/kg/day × 7
[15] = Abcb1a/b^−/− mice, 50 mg/kg i.v.

Mdr1a (P-gp), sequence (P21447 whole entry): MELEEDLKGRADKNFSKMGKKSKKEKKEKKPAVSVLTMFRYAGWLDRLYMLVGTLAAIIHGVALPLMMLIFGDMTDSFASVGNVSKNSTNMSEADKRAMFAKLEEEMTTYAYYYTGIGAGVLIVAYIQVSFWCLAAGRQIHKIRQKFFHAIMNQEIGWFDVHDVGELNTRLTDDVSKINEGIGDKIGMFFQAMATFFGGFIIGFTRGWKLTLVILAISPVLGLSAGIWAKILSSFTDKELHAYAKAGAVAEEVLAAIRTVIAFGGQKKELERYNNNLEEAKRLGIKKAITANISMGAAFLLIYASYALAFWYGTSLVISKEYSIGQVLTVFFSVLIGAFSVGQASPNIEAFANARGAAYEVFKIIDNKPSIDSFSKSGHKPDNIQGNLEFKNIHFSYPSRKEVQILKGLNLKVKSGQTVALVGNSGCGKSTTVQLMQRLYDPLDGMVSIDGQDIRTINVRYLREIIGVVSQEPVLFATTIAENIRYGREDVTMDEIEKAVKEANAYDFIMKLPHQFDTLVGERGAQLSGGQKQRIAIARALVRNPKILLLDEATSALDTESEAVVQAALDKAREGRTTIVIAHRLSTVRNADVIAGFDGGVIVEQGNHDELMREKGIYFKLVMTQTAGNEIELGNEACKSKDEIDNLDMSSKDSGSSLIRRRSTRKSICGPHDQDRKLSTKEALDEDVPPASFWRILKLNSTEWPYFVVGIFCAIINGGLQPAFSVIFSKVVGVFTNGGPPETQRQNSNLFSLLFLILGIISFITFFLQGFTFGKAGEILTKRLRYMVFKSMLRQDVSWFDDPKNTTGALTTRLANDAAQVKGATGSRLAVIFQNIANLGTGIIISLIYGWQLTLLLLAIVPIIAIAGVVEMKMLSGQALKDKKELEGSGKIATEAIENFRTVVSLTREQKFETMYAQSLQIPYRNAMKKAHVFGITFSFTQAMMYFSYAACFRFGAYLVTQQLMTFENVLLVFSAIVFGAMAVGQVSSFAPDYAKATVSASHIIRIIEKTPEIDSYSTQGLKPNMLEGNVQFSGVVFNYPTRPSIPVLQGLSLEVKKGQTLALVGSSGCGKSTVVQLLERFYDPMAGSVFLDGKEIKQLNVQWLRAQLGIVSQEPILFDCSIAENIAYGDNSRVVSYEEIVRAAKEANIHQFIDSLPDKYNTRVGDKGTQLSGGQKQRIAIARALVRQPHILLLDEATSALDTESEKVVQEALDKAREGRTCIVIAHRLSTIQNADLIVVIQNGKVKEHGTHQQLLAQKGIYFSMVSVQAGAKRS

Q: Which “effect on Bcrp1-mediated transport of temozolomide” value (from here on “effect on Bcrp1-mediated transport”) ([1]; inhibitor 5 μM in the medium) does the source give for `COc1cc2c(cc1OC)CN(CCc1ccc(NC(=O)c3cccc4c(=O)c5cccc(OC)c5[nH]c34)cc1)CC2` [elacridar] here?
A: Its value is “almost completely abrogated”.

Q: Which “effect on Bcrp1-mediated transport” value ([1]; inhibitor 10 μM in the medium) does the source give for `C#Cc1cccc(Nc2ncnc3cc(OCCOC)c(OCCOC)cc23)c1` [erlotinib] here?
A: The value was “almost completely abrogated”.

Q: Which “plasma levels achievable in patients relative to the level after 100 mg/kg” value [2] does the source give for `COc1cc2ncnc(Nc3ccc(F)c(Cl)c3)c2cc1OCCCN1CCOCC1` [gefitinib] here?
A: The value was “about 10 fold lower”.

Q: And the plasma levels [3]?
A: Its plasma levels is “about 10 μM”.

Q: And the “effect on Bcrp1-mediated transport” value ([1]; inhibitor 10 μM in the medium)?
A: The value was “almost completely abrogated”.

Q: For `Cc1ccc(NC(=O)c2ccc(CN3CCN(C)CC3)cc2)cc1Nc1nccc(-c2cccnc2)n1` [imatinib], which oral bioavailability [4] is on record?
A: The oral bioavailability was > 90%.

Q: And the brain penetration ([5]; significantly enhanced in Abcb1a/b;Abcg2^−/− mice)?
A: The brain penetration was “poor”.

Q: For `CO[C@@H]1[C@@H](OC(N)=O)[C@@H](O)[C@H](Oc2ccc3c(O)c(NC(=O)c4ccc(O)c(CC=C(C)C)c4)c(=O)oc3c2C)OC1(C)C` [novobiocin], which “effect on Bcrp1-mediated transport” value ([1]; inhibitor 50 μM in the medium) is on record?
A: Its value is “not sufficient”.

Q: Which “higher brain penetration in Abcb1a/b^−/− compared to WT controls” value [5] does the source give for `CC(=O)O[C@H]1C(=O)[C@@]2(C)[C@H]([C@H](OC(=O)c3ccccc3)[C@]3(O)C[C@H](OC(=O)[C@H](O)[C@@H](NC(=O)c4ccccc4)c4ccccc4)C(C)=C1C3(C)C)[C@]1(OC(C)=O)CO[C@@H]1C[C@@H]2O` [paclitaxel] here?
A: Its value is 5 fold.

Q: For `CC(=O)c1c(C)c2cnc(Nc3ccc(N4CCNCC4)cn3)nc2n(C2CCCC2)c1=O` [palbociclib], which “higher brain penetration in Abcb1a/b^−/− compared to WT controls” value [5] is on record?
A: The value was “approximately 15 fold”.

Q: Which “transport by P-gp” value [6] does the source give for `Cn1nnc2c(C(N)=O)ncn2c1=O` [temozolomide] here?
A: The value was “very limited, if any, evidence for transport by P-gp”.

Q: What about the “increase of brain accumulation compared to WT mice” value (from here on “increase of brain accumulation”) ([7]; Abcb1a/b;Abcg2^−/− mice, 50 mg/kg i.v., P < .001) of the same compound?
A: The value was 50%.

Q: What about the “AUC 0–7 h, brain” value ([7]; Abcb1a/b;Abcg2^−/− mice, 50 mg/kg i.v.) of the same compound?
A: Its value is 57.09 ± 1.32**^/# μg/g.h.

Q: What about the “increase of brain accumulation” value [7, 15] of the same compound?
A: The value was “about 20%”.

Q: And the “AUC 0–7 h, brain” value [7, 15]?
A: Its value is 44.51 ± 1.56 µg·h/g.

Q: And the “increase of brain accumulation” value ([7]; Abcg2^−/− mice, 50 mg/kg i.v.)?
A: The value was 20%.

Q: What about the “AUC 0–7 h, brain” value ([7]; Abcg2^−/− mice, 50 mg/kg i.v.) of the same compound?
A: Its value is 44.78 ± 1.88 µg·h/g.

Q: And the “AUC 0–7 h, brain” value ([7]; WT mice, 50 mg/kg i.v.)?
A: Its value is 36.81 ± 1.11 µg·h/g.

Q: What about the “increase of brain penetration compared to wild-type controls” value ([7]; combined deletion of Abcb1a/b and Abcg2, P < .001) of the same compound?
A: Its value is 1.5 fold.

Q: What about the “effect of absence of drug transporters on plasma clearance” value ([7]; knockout vs WT mice, 50 mg/kg i.v.) of the same compound?
A: The value was “did not affect the plasma clearance”.

Q: And the “plasma AUC in Abcb1a/b;Abcg2^−/− versus WT mice” value [8]?
A: The value was “not significantly different”.

Q: What about the half-life [9] of the same compound?
A: The half-life was ~30 min.

Q: And the “antitumor efficacy against intracranial Mel57 tumors, relative to WT mice” value ([10]; Abcb1a/b;Abcg2^−/− mice)?
A: Its value is “significantly higher”.

Q: What about the “antitumor efficacy against intracranial Mel57 tumors” value ([10]; WT mice) of the same compound?
A: Its value is “modest efficacy”.

Q: And the oral bioavailability [11]?
A: Its oral bioavailability is “almost complete”.

Q: What about the main dose-limiting toxicity [12] of the same compound?
A: Its main dose-limiting toxicity is “bone marrow toxicity”.

Q: And the “fraction of the donor concentration recovered in the acceptor compartment” value [13]?
A: Its value is “at least 5%”.

Q: What about the “transport by Bcrp1” value ([1]; temozolomide 40 μg/ml, MDCKII vs MDCKII-Bcrp1, zosuquidar 5 μM present) of the same compound?
A: Its value is “clear vectorial transport by Bcrp1”.

Q: And the “tumor growth and survival, Abcb1a/b;Abcg2^−/− compared to WT mice” value [14]?
A: The value was “significantly slower tumor growth and longer survival”.
